In PubChem BioAssay:
Active and inactive are the calls of the source. Rule as the data show it, unless noted: active = inhibition above about 30%; inactive = the rest.

Assays:
[1] = reduced viability of SK-BR-3 breast cancer cells – cell-based, 24 h, human, pilot screen (AID 572;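 active = viability at or below 10% of carrier control in both of two separate runs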;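 also: compound exposure lasted between 18 and 24 h rather than exactly 24 h; 100% = carrier-treated control wells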); conditions: SK-BR-3 viability, CellTiter-Glo luminescence, at 10 µM, stronger effect = lower value
[2] = HUVEC growth inhibition – cell-based, human, primary screen (AID 575;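 active = viability at or below 30% in both replicate assays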;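 also: 100% = median of untreated cell wells with 0.1% DMSO on each plate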); conditions: HUVEC proliferation, CellTiter-Glo luminescence, 72 h; at 10 µM; stronger effect = lower value
In short: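 Assay system: Primary human umbilical vein endothelial cells | Quantity: 1250 cells per well | Medium: Supplemented EBM, 2% fetal bovine serum | Detection: CellTiter-Glo luminescence measuring cellular ATP | Read-out: % viability vs DMSO wells | Plate: Collagen-coated 384-well format | Times: 72 h exposure, 37 °C, 5% CO2, 30 min RT equilibration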

[3] = H69AR cell proliferation blockers – human, duplicate replicates, primary screen (AID 580;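 active = viability at or under a set limit in both replicates, limit being median viability minus 3 SD, cut at about 48% in these data, passing the limit was not always enough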;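 also: 100% = mean luminescence of untreated wells and 0% = no signal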); conditions: H69AR lung tumor cells viability, ATP luminescence, 72 h; at 10 µM; stronger effect = lower value
[4] = MRP1 drug-resistance reversers in H69AR cells – cell-based, doxorubicin co-treatment, pilot screen (AID 601;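 active = viability loss from added drug above about 55%, and viability with drug at most 40%, in both replicates, limit read from the data, passing the limit was not always enough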); conditions: CellTiter-Glo, 72 h, at 10 µM; for differential viability (reversal): stronger effect = higher value
[5] = yeast transport mutant growth inhibition pilot in 384-well plates, post-Golgi transport modulator project (AID 636; in the data active = inhibition above about 31%); conditions: absorbance 615 nm, about 18 h, stronger effect = higher value
[6] = growth suppression of yeast trafficking mutant, preliminary HTS, modulators of trafficking downstream of Golgi apparatus project, 1536-format plate, OD 615 nm (AID 637); conditions: yeast transport mutant growth, absorbance 615 nm, 18 h; stronger effect = higher value
[7] = H69AR cells + 2 uM doxorubicin, measured here: viability with 2 uM doxorubicin, stronger effect = lower value
[8] = H69AR cells, compound alone cytotoxicity

SMILES	viability [1]	viability [2]	viability [3]	differential viability (reversal) ([4]; H69AR cells + 2 uM doxorubicin)	viability [4, 7] [%]	viability [4, 8] [%]	inhibition [5]	inhibition [6]
CCOC(=O)C1=C(c2ccccc2)N2CCS(=O)(=O)N=C2S1	92% (inactive)	96.9% (inactive)	90.2% (inactive)	6.51% (inactive)	83.7	90.2	-2.13% (inactive)	0% (inactive)
O=C(CSc1nnc(NC(=O)C2CCC2)s1)NC1CC1	100% (inactive)	106% (inactive)	106% (inactive)	12.2% (inactive)	93.4	106	-6.76% (inactive)	2% (inactive)
O=C(Nc1nnc(C2CCCC2)s1)C1CCN(S(=O)(=O)c2ccc(Cl)cc2)CC1	92% (inactive)	94.4% (inactive)	72.3% (inactive)	3.83% (inactive)	68.5	72.3	-5.87% (inactive)	-5.64% (inactive)
O=C(CN1CCN(c2nc(-c3ccc(F)cc3)cs2)CC1)NCc1ccc2c(c1)OCO2	175% (inactive)	69% (inactive)	91.2% (inactive)	15.9% (inactive)	75.2	91.2	-6.49% (inactive)	13.5% (inactive)
CN(C)CCCC1(c2ccc(F)cc2)OCc2cc(C#N)ccc21 (stereo not drawn)	79% (inactive)	73.3% (inactive)	103% (inactive)	17.6% (inactive)	85.7	103	-1.56% (inactive)	-2.5% (inactive)
COC(=O)c1ccccc1NC(=O)c1cnc2sccn2c1=O	110% (inactive)	87.9% (inactive)	104% (inactive)	8.43% (inactive)	95.5	104	-3.6% (inactive)	-0.91% (inactive)
CC(=O)Nc1ccc(S(=O)(=O)N(C2=NCC(C)S2)c2ccccc2)cc1 (stereo not drawn)	85% (inactive)	80.3% (inactive)	91.7% (inactive)	1.89% (inactive)	89.8	91.7	-2.47% (inactive)	-4.35% (inactive)
O=C(NCCN1CCOCC1)C1CCC(=O)N1Cc1ccccc1Cl (stereo not drawn)	148% (inactive)	96.4% (inactive)	90% (inactive)	3.78% (inactive)	86.3	90	-1.43% (inactive)	-1.48% (inactive)
CCOCCCn1c(=NC(C)=O)c(C(=O)OCC)cc2c(=O)n3ccccc3nc21	82% (inactive)	108% (inactive)	90.5% (inactive)	43.1% (inactive)	47.4	90.5	-0.68% (inactive)	2% (inactive)
Cn1c(=O)cc(SCC(=O)NCc2cccnc2)c2ccccc21	92% (inactive)	109% (inactive)	92.7% (inactive)	8.73% (inactive)	83.9	92.7	-6.8% (inactive)	-1.82% (inactive)
O=S(=O)(NC1CCCCC1NS(=O)(=O)c1ccc(F)cc1)c1ccc(F)cc1 (stereo not drawn)	106% (inactive)	91.2% (inactive)	94.1% (inactive)	-1.67% (inactive)	95.8	94.1	-4.68% (inactive)	6.07% (inactive)
CCCCOc1ccc(C(=O)Nc2ccc(N3CCN(C(C)=O)CC3)cc2)cc1	81% (inactive)	88.8% (inactive)	94.4% (inactive)	-11.3% (inactive)	106	94.4	-1.78% (inactive)	0.91% (inactive)
COc1cc(C2Oc3cc(C4Oc5cc(O)cc(O)c5C(=O)C4O)ccc3OC2CO)ccc1O (stereo not drawn)	106% (inactive)	85.7% (inactive)	97.4% (inactive)	4.15% (inactive)	93.2	97.4	1.3% (inactive)	-3.5% (inactive)
Cc1c(NC(=O)C(C)OC(=O)c2cc3c4ccccc4n(C)c3s2)c(=O)n(-c2ccccc2)n1C (stereo not drawn)	94% (inactive)	80.8% (inactive)	78.4% (inactive)	-10% (inactive)	88.4	78.4	-11.4% (inactive)	1.13% (inactive)
COc1ccc(C(C)NC(=O)c2ccoc2C)cc1OC (stereo not drawn)	83% (inactive)	91.3% (inactive)	89.8% (inactive)	-4.93% (inactive)	94.7	89.8	-6.16% (inactive)	1.82% (inactive)
Cc1ccccc1Nc1cc2ccccc2c(=O)[nH]1	95.5% (inactive)	63.8% (inactive)	102% (inactive)	2.71% (inactive)	99.5	102	4.61% (inactive)	17.8% (inactive)
CCCS(=O)(=O)N1CCCC(C(=O)NC2CCCC(C)C2C)C1 (stereo not drawn)	101% (inactive)	113% (inactive)	94.8% (inactive)	8.93% (inactive)	85.8	94.8	-2.73% (inactive)	-3.28% (inactive)
COc1ccc(-n2nc3cc(C)c(N)c(Br)c3n2)cc1	74% (inactive)	85.6% (inactive)	65.5% (inactive)	-33.4% (inactive)	98.9	65.5	-6.3% (inactive)	-1.45% (inactive)

SMILES	viability [1]	viability [2]	viability [3]	differential viability (reversal) ([4]; H69AR cells + 2 uM doxorubicin)	viability [4, 7] [%]	viability [4, 8] [%]	inhibition [5]	inhibition [6]
CCOC(=O)C1CSc2[nH]c(=O)sc2C1c1ccccc1 (stereo not drawn)	100% (inactive)	117% (inactive)	93.2% (inactive)	-9.41% (inactive)	103	93.2	0.95% (inactive)	-2% (inactive)
COc1ccc(C2/C(=C(/O)c3ccccc3)C(=O)C(=O)N2c2ncccn2)cc1OC (stereo not drawn)	105% (inactive)	101% (inactive)	108% (inactive)	8.68% (inactive)	99.1	108	-4.59% (inactive)	-2.55% (inactive)
CCOc1ccccc1NC(=O)CN(C)S(=O)(=O)c1cccc2nsnc12	104% (inactive)	91.1% (inactive)	84% (inactive)	-1.12% (inactive)	85.1	84	-6.76% (inactive)	0.73% (inactive)
CN(Cc1ccccc1)C(=O)c1cc(-c2ccc(Br)cc2)on1	80% (inactive)	94.2% (inactive)	103% (inactive)	7.97% (inactive)	95.3	103	-4% (inactive)	-3.45% (inactive)
CN(C)CC(C(=O)c1ccccc1)c1ccccc1 (stereo not drawn)	30.5%	53.4% (inactive)	1.17% (active)	-0.515% (inactive)	1.68	1.17	2.95% (inactive)	-4.33% (inactive)
COc1ccccc1C1N(c2ccc(F)cc2)C(=O)C2CCCN21 (stereo not drawn)	102% (inactive)	111% (inactive)	108% (inactive)	17.8% (inactive)	90.1	108	-5.07% (inactive)	-1.27% (inactive)
COC(=O)c1ccc2c(=O)n(NC(C)=O)c(=S)[nH]c2c1	93% (inactive)	109% (inactive)	93.7% (inactive)	10.7% (inactive)	83	93.7	-6.67% (inactive)	3.09% (inactive)
Clc1ccc2c(c1)C(N1CCNCC1)=Nc1ccccc1O2	73% (inactive)	46% (inactive)	84.4% (inactive)	11.4% (inactive)	73	84.4	-1.3% (inactive)	-3.83% (inactive)
CCOC(=O)Cc1csc(/C(=N/O)C(N)=O)n1	94% (inactive)	94.7% (inactive)	92.6% (inactive)	-4.43% (inactive)	97.1	92.6	-1.82% (inactive)	-5.41% (inactive)
O=C1CCCN1Cc1ncnn1-c1ccccc1	89% (inactive)	108% (inactive)	112% (inactive)	14.7% (inactive)	97.1	112	0.27% (inactive)	-6.55% (inactive)
COC(=O)CSc1nnc(CSc2nc(C)cc(C)n2)n1Cc1ccco1	81% (inactive)	104% (inactive)	99.8% (inactive)	24.3% (inactive)	75.5	99.8	-4.53% (inactive)	-7.27% (inactive)
O=C(NC1(C(F)(F)F)C(=O)Nc2c1c(=O)[nH]c(=O)n2Cc1ccco1)C1CCCCC1 (stereo not drawn)	106% (inactive)	97.6% (inactive)	97.9% (inactive)	17.5% (inactive)	80.4	97.9	-6.49% (inactive)	-1.82% (inactive)
Cc1cccc(NC(=O)C2CCCN2C(=O)OCC(C)C)c1C (stereo not drawn)	96% (inactive)	108% (inactive)	92% (inactive)	8.52% (inactive)	83.5	92	-4.86% (inactive)	-3.82% (inactive)
COc1cc2c(cc1OC)CN(CC(=O)Nc1cccc(C)c1)CC2	117% (inactive)	90.4% (inactive)	93.1% (inactive)	9.21% (inactive)	83.9	93.1	0.14% (inactive)	-7.9% (inactive)
CC(=O)Nc1nc(=S)ss1	135% (inactive)	103% (inactive)	87.5% (inactive)	-8.28% (inactive)	95.7	87.5	-1.3% (inactive)	-0.33% (inactive)
CCn1c(SCC(=O)Nc2ccccc2N2CCCCC2)nc2c1c(=O)n(C)c(=O)n2C	113% (inactive)	75.4% (inactive)	73.9% (inactive)	1.19% (inactive)	72.7	73.9	-6.13% (inactive)	3.09% (inactive)
O=C(c1cccnc1)N1CCN(C(=O)c2ccccc2F)CC1	97% (inactive)	98.5% (inactive)	97.2% (inactive)	11.5% (inactive)	85.7	97.2	-4% (inactive)	-5.09% (inactive)
Cc1ccc2c(c1)nnn2C1CCN(C(=O)NC23CC4CC(CC(C4)C2)C3)CC1	72% (inactive)	102% (inactive)	92.1% (inactive)	8.39% (inactive)	83.7	92.1	-8.08% (inactive)	0.16% (inactive)
